Experimental data published in ChEMBL document CHEMBL1154750 (J Med Chem, 2010).

Columns and labels:
[1] = target: Neuraminidase (Influenza A virus (A/Puerto Rico/8/1934(H1N1)), UniProt P03468); assay: Inhibition of Influenza Virus A/PR/8/34 neuraminidase chemiluminescence-based enzyme inhibition assay
How it was run: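 Chemiluminescent NA assay using NA-Star 1,2-dioxetane sialic acid substrate. Virus culture supernatant was serially 2-fold diluted in NA-Star buffer, and the dilution giving 40:1 signal-to-noise was used. Compound was preincubated with virus for 20 min at 37 C, then substrate (1:500) was added for 30 min at room temperature. Mean of six untreated virus controls set to 100%. IC50 from n = 3 assays, triplicate wells.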

[2] = target: T1, Neuraminidase (Influenza A virus, UniProt B4URF0); assay: Inhibition of Influenza Virus A/Potsdam/15/81 (H1N1) neuraminidase
[3] = system: Influenza A virus; assay: Antiviral activity against Influenza A virus (A/Puerto Rico/8/34(H1N1)) in MDCK cells assessed as reduction in plaque number by plaque reduction assay; conditions: A/Puerto Rico/8/1934(H1N1)
[4] = target: T1, Neuraminidase; assay: Inhibition of Influenza Virus A/Belzig/2/01 (H1N1) neuraminidase; parameters: species or system Influenza A virus (A/swine/Belzig/2/2001(H1N1))
How it was run: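 Swine H1N1 NA assayed by NA-Star chemiluminescence. Compound was mixed with the diluted virus supernatant (dilution giving 40:1 signal-to-noise) for 20 min at 37 C, then substrate (1:500) was added for 30 min at room temperature. Activity relative to six untreated virus controls; IC50 from one assay, each concentration in triplicate.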

[5] = Cytotoxicity against MDCK cells; type: cell-based, Canis lupus familiaris; conditions: dog
How it was run: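 Confluent 3-day-old MDCK monolayers in EMEM with 10% FBS were exposed to serial 2-fold dilutions (triplicate) for 72 h at 37 °C, 5% CO2. Cells were fixed and stained with crystal violet-formalin, dye was extracted, and OD was read at 550/630 nm. Viability is given relative to six mock-treated controls. CC50 comes from the mean dose-response curve of two independent assays.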

[6] = target: T1, Neuraminidase; assay: Inhibition of Influenza Virus A/Horneburg/IDT7489/08 (H1N1) neuraminidase
How it was run: (§1)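 Swine H1N1 isolate NA measured by NA-Star chemiluminescence. The virus supernatant dilution giving 40:1 signal-to-noise was incubated with compound for 20 min at 37 C, then dioxetane sialic acid substrate (1:500) was added for 30 min at room temperature. Six untreated virus controls set to 100%. IC50 from n ≥ 4 assays, triplicate wells.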

[7] = target: T1, Neuraminidase; assay: Inhibition of Influenza Virus A/Brest/IDT7490/08 (H1N1) neuraminidase; how it was run: as §1

Chain of Neuraminidase (Influenza A virus (A/Puerto Rico/8/1934(H1N1)), UniProt P03468) (P03468 whole entry): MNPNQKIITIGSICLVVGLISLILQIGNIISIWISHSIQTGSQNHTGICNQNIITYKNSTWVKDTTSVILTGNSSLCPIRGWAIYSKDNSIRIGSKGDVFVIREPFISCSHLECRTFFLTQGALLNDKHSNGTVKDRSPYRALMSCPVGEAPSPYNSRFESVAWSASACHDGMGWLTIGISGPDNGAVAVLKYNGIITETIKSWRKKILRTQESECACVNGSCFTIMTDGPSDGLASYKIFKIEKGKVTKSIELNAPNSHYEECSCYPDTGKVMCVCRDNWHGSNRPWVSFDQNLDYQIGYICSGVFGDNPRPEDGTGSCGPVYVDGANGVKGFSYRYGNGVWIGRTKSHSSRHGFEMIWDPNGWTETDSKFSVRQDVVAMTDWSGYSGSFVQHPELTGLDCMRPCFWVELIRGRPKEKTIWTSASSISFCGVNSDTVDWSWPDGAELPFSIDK
T1 sequence (B4URF0 whole entry): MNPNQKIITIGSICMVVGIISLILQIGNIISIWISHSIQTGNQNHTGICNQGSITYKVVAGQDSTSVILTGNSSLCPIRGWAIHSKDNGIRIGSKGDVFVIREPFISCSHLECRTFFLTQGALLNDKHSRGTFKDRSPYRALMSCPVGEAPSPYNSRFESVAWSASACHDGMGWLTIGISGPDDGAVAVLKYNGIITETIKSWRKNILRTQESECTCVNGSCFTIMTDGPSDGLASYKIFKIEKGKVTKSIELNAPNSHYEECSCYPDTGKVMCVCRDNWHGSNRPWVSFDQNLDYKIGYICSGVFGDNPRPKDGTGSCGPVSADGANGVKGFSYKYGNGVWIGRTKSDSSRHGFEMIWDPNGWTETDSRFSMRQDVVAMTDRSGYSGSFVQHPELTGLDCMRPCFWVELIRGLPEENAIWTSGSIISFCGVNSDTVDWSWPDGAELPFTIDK

Compound O=C(/C=C(O)\C=C\c1ccccc1)CCc1ccccc1 has an IC50 [1] of 4.67 µM.

With O[C@@H](CC/C=C/c1ccccc1)CCc1ccccc1 the IC50 [1] was 4.13 µM.

Compound O[C@@H](CCc1ccccc1)C[C@H](O)/C=C/c1ccccc1 has an IC50 [1] of 29.8 µM.

Compound CC(C)=CCC/C(C)=C/CC/C(C)=C/CO [FARNESOL] has an IC50 [1] of 81.4 µM.

O=C(/C=C/C=C/c1ccccc1)CCc1ccccc1 gave an IC50 [1] of 6.1 µM.

Compound O=C(CCc1ccccc1)C[C@@H]1C[C@@H](c2ccccc2)c2c(cc(/C=C/c3ccccc3)oc2=O)O1 [KATSUMADAIN A] has an IC50 [2] of 0.00073 µM, an IC50 [3] of 11.8 µM and an IC50 [4] of 0.00059 µM. For the same compound, the CC50 [5] was 66.9 µM, the IC50 [6] was 0.00111 µM and the IC50 [7] was 0.00164 µM. For the same compound, the IC50 [1] was 1.05 µM.
